The text below walks through data of ChEMBL document CHEMBL3044969, “Syntheses and biological activities of dihydro-5,6-dehydrokawain derivatives” (1996).

Each structure is given as a SMILES string. The source made the active and inactive calls. The rule behind the calls is not given here.

The test system of assay [1] is Pythium. The assay is described as follows: Antifungal activity against Pythium sp. assessed as growth inhibition at 1000 ppm by agar dilution method relative to control. The note with it: read-out: GI. In kind it is functional. The essentials: (§1)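 Pythium sp. and Corticium rolfsii were each grown on potato dextrose agar (1.5% agar) for 5 days at 27°C before testing. Growth inhibition was measured by agar dilution, following a previously reported method.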

Assay [2] has as its system Athelia rolfsii. The assay is described as follows: Antifungal activity against Athelia rolfsii assessed as growth inhibition at 100 ppm by agar dilution method relative to control. Format: functional. The note with it: Agroathelia rolfsii; read-out: GI. The essentials:
as §1
For orientation: In agar dilution, organisms are placed on agar that contains the substance at set levels.

The test system of assay [3] is Athelia rolfsii. The assay is described as follows: Antifungal activity against Athelia rolfsii assessed as growth inhibition at 1000 ppm by agar dilution method relative to control. The note with it: Agroathelia rolfsii; read-out: GI. In kind it is functional. The essentials: as §1
Assay [4] concerns Pythium. As to the kind of experiment: Antifungal activity against Pythium sp. assessed as growth inhibition at 100 ppm by agar dilution method relative to control. The note with it: read-out: GI. Format: functional. The essentials: as §1
Assay [5] relates to Coptotermes formosanus. The assay is described as follows: Insecticidal activity against Coptotermes formosanus assessed as increase in mortality at 1 mg/filter paper measured for 14 days relative to control. In kind it is functional. The essentials:
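The termite assay was run in three replicates, which were combined into a mean. Mortality is given as a percentage relative to the untreated control termite group.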

The subject of assay [6] is Coptotermes formosanus. As to the kind of experiment: Insecticidal activity against Coptotermes formosanus assessed as increase in mortality at 0.1 to 1 mg/filter paper measured for 14 days. In kind it is functional, organism-based. The essentials:
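Termite mortality was counted in three replicates and the replicates were combined into a mean. Mortality is given as a percentage relative to an untreated control group of termites.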

What is called mortality is the percentage killed.

`COc1cc(/C=C/c2ccccc2)oc(=O)c1` [DESMETHOXYYANGONIN]: the inhibition of growth at 1000 ppm worked out at 86% in assay [1] and 54% in assay [3]. The figures for the inhibition of growth at 100 ppm in assay [2] and in assay [4] were 0% and 42%, respectively.

On to `COP(=S)(OC)Oc1cc(CCc2ccccc2)oc(=O)c1`, for which the results for the inhibition of growth at 1000 ppm in assay [1] and in assay [3] were 88% and 98%, respectively. For the same compound, the mortality in assay [5] turned out to be 93%. Moreover, the inhibition of growth at 100 ppm in assay [2] was found to be 91%; in assay [4] it was 50%.

`CCOP(=S)(OCC)Oc1cc(CCc2ccccc2)oc(=O)c1`: the inhibition of growth at 1000 ppm in assay [1] stood at 44%; in assay [3], 66%. In assay [5], the mortality came out at 50%. The inhibition of growth at 100 ppm was 57% in assay [2] and 18% in assay [4].

As for `COc1cc(CCc2ccccc2)oc(=O)c1` [DIHYDRO-5,6-DEHYDROKAWAIN], the inhibition of growth at 1000 ppm in assay [1] was found to be 94%; in assay [3], 96%. For the same compound, in assay [6], the result was inactive. Besides, the inhibition of growth at 100 ppm in assay [2] is 64%; in assay [4], 72%.

In the case of `O=c1cc(O)cc(CCc2ccccc2)o1`, the inhibition of growth at 1000 ppm in assay [1] and in assay [3] was 100% throughout. Further, the result in assay [6] was inactive. In addition, the inhibition of growth at 100 ppm in assay [2] was 44%; in assay [4], 22%.
